# Measured values collected from several papers.
# Each line is one published result; the experiments were not run side by side.
# Target: Dual specificity mitogen-activated protein kinase kinase 4 (MAP2K4, Homo sapiens, UniProt P45985)
# One construct used (P45985 1-399): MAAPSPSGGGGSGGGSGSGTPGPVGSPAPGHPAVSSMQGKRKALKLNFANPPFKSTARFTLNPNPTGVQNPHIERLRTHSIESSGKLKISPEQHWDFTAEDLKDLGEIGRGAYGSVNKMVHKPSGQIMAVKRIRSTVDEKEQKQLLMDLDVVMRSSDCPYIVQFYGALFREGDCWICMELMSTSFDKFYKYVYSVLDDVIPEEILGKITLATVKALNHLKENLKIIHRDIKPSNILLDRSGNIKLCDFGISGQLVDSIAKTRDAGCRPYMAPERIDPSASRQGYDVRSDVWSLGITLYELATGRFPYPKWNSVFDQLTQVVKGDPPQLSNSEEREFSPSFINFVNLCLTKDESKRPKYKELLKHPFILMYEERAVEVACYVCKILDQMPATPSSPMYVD
SMILES,read-out,technique,tested at,remaining binding [%]
O=C(Nc1c[nH]nc1C(=O)NC1CCNCC1)c1cc(F)cc(F)c1,binding,competition with immobilised ligand,1 µM,94
CN(C)c1nccc(-c2cnn3ncccc23)n1,binding,,1 µM,81
O=C1CCc2cc(Nc3cc(OC4CCOCC4)c([N+](=O)[O-])cc3Cl)ccc2N1,cell-free assay,competition with immobilised ligand,1 µM,100
N[C@@H]1CCN(c2nccc(-c3cnn4ncccc34)n2)C1,binding,,1 µM,99
CCC(=O)N[C@@H]1CC[C@H](C(=O)N(C)c2ccc(-c3nc4ccccc4o3)cc2)C1,cell-free assay,competition with immobilised ligand,1 µM,100
COc1cnc(Nc2cccc(S(N)(=O)=O)c2)nc1N1CCN(c2ccccc2)CC1,binding,competition with immobilised ligand,1 µM,99
F[C@@H]1CCN(c2nccc(-c3cnn4ncccc34)n2)C1,binding,,1 µM,100
C[C@@H](c1ccc(-n2cnc3c(N)ncnc32)cc1)N1CCc2nn(C)c(Cc3ccccc3)c2C1=O,binding,competition with immobilised ligand,0.1 µM,57
COc1cc(-c2cn(C3CCc4ccccc4N(CC(F)(F)F)C3=O)nn2)ccc1-n1ccc(C)n1 (centres unmarked),cell-free assay,competition with immobilised ligand,1 µM,100
CC1CCCN1c1nccc(-c2cnn3ncccc23)n1 (centres unmarked),binding,,1 µM,100
CC(=O)N1CCC(c2ccc(C(=O)NC3=NCCN3)cc2C(F)(F)F)CC1,cell-free assay,competition with immobilised ligand,1 µM,100
COc1ccnn2ncc(-c3ccnc(N(C)C)n3)c12,binding,,1 µM,100
Cc1nc(C2CCN(C(=O)c3ccc(OC(F)(F)F)cc3N)CC2)c2ncc(N3CCN(C)CC3)cc2n1,cell-free assay,competition with immobilised ligand,1 µM,100
Cc1cnn2ncc(-c3ccnc(N(C)C)n3)c2c1,binding,,1 µM,100
c1cncc(-c2cccc(Nc3nccc(NC4CCCCC4)n3)c2)c1,binding,competition with immobilised ligand,10 µM,64
FC(F)(F)Oc1cccc(-c2cnc3ccc(-c4ccncc4)nn23)c1,cell-free assay,competition with immobilised ligand,5 µM,69
O=C(c1ccc(Nc2ncc(Cl)c(-c3cc4ccccc4s3)n2)cc1)N1CCC(N2CCCC2)CC1,binding,competition with immobilised ligand,1 µM,69
CS(=O)(=O)N1CCCC(NC(=O)[C@H](CCC2CCCCC2)NC(=O)c2ccc(CNC(=O)c3cnc4ccccn34)cc2)C1 (some centres unmarked),cell-free assay,competition with immobilised ligand,0.1 µM,100
COc1ncc2cc3ccccc3nc2c1C#N,cell-free assay,competition with immobilised ligand,5 µM,100
O=C(NCCCN1CCOCC1)c1ccc(Nc2nccc(-c3cc4ccccc4s3)n2)cc1,binding,competition with immobilised ligand,1 µM,69
